The test system of assay [1] is Mus musculus. The assay is described as follows: Median toxic dose was evaluated by […] through intraperitoneal administration. Format: functional.
The species entered for assay [2] is Mus musculus. The assay is described as follows: Time to peak toxicity was evaluated by Maximal electroshock seizure test in hours. It counts as functional. On the technique in general: In the maximal electroshock model the usual endpoint is tonic extension of the hind limbs.
The species entered for assay [3] is Rattus norvegicus. The assay is described as follows: Protective index (TD50/ED50) was determined against scMet induced seizure in rat. It counts as functional. The method in brief:
(§1)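 Oral dosing in 30% PEG 400: phase IV in mice (0.01 mL/g), phase VI in Sprague-Dawley rats (0.004 mL/g). ED50/TD50 found as in phase II, at the stated time of peak effect. MES current 50 mA in mice, 150 mA in rats. Toxicity by rotorod in mice; positional sense, gait and stance in rats. PI = TD50/ED50.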

Assay [4] concerns Mus musculus. The experiment in a line: Anti-seizure activity was evaluated by Maximal electroshock seizure (MES) test at dose 100 mg/kg after 0.5 hours; +++ denotes antiseizure activity. Format: functional, organism-based. The arrangement: dose 100 mg/kg. The method in brief: (§2)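 Phase I screen in mice: ip injection at 30, 100, 300 and 600 mg/kg in 30% PEG 400 (0.01 mL/g). Test run 0.5 h and 4 h after dosing. 60-Hz AC, 50 mA, via corneal electrodes for 0.2 s. Protection means abolition of hind-leg tonic extension. Scored ++++ to + for activity at 30 to 600 mg/kg.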

Assay [5] is filed under the species Mus musculus. The assay is described as follows: Time to peak activity was evaluated by Maximal electroshock seizure test in hours. Format: functional.
Assay [6] has as its system Mus musculus. The assay is described as follows: Median effective dose was evaluated by subcutaneous pentylenetetrazole seizure test through intraperitoneal administration. Format: functional. The method in brief:
(§3)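 Phase II in mice, ip dosing in 30% PEG 400. Groups of 6-12 mice per dose until at least three points fall in 10-90% protection. […] MES: 50 mA, 0.2 s corneal. scMet: pentylenetetrazol 85 mg/kg sc.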

Assay [7] relates to Mus musculus. The experiment in a line: Anti-seizure activity was evaluated by Subcutaneous pentylenetetrazole seizure test at dose 300 mg/kg after 4.0 hours; ++ denotes antiseizure activity. Format: functional, organism-based. The arrangement: dose 300 mg/kg. The method in brief: (§4)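 Phase I screen in mice: ip dosing at 30, 100, 300 and 600 mg/kg in 30% PEG 400, read 0.5 h and 4 h after. Pentylenetetrazol given sc at CD97 (85 mg/kg). Protection means no clonic spasm of at least 5 s over 30 min. Scored ++++ to + for 30 to 600 mg/kg.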

The species named for assay [8] is Rattus norvegicus. The experiment in a line: Protective index (TD50/ED50) was determined against MES induced seizure in rat. Format: functional. The method in brief: as §1
In assay [9] the test system is Mus musculus. The experiment in a line: Anti-seizure activity was evaluated by Subcutaneous pentylenetetrazole seizure test at dose 100 mg/kg after 0.5 hours; +++ denotes antiseizure activity. Format: functional, organism-based. Further details: dose 100 mg/kg. The method in brief:
as §4

The subject of assay [10] is Mus musculus. The experiment in a line: Median effective dose was evaluated by Maximal electroshock seizure test through intraperitoneal administration. Format: functional. The following applies: ip. In a few lines: as §3
In assay [11] the test system is Mus musculus. The experiment in a line: Anti-seizure activity was evaluated by Neurologic toxicity (rotarod test) at dose 600 mg/kg after 4.0 hours; + denotes neurotoxicity. Format: functional, organism-based. The arrangement: dose 600 mg/kg. The method in brief: (§5)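 Phase I neurotoxicity in mice by rotorod ataxia test. Compound given ip at 30, 100, 300 or 600 mg/kg in 30% PEG 400, read 0.5 h and 4 h after. Scored ++++ to + for toxicity at 30 to 600 mg/kg; - means no toxicity.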
A general note: In the rotarod test animals must keep their balance on a rotating rod.

Assay [12] relates to Mus musculus. The experiment in a line: Anti-seizure activity was evaluated by Neurologic toxicity (rotarod test) at dose 300 mg/kg after 0.5 hours; ++ denotes antiseizure activity. Format: functional, organism-based. Further details: dose 300 mg/kg. The method in brief: as §5
Assay [13] deals with Mus musculus. The assay is described as follows: Anti-seizure activity was evaluated by Subcutaneous pentylenetetrazole seizure test at dose 300 mg/kg after 0.5 hours; ++ denotes antiseizure activity. It counts as functional, organism-based. The arrangement: dose 300 mg/kg. The method in brief:
as §4

In assay [14] the test system is Mus musculus. The assay is described as follows: Anti-seizure activity was evaluated by Neurologic toxicity (rotarod test) at dose 600 mg/kg after 0.5 hours; + denotes neurotoxicity. It counts as functional, organism-based. The arrangement: dose 600 mg/kg. The method in brief: as §5
Assay [15] concerns Mus musculus. The experiment in a line: Anti-seizure activity was evaluated by Maximal electroshock seizure (MES) test at dose 100 mg/kg after 4.0 hours; +++ denotes antiseizure activity. Format: functional, organism-based. The arrangement: dose 100 mg/kg. In a few lines:
as §2

Broadly, the TD50 is the dose at which the toxic effect under study appears in half of the subjects. Lower therefore signals harm at a small dose. As usually defined, the ED50 is the midpoint of the dose-response relation. A lower ED50 goes with greater potency. In assay [1], `O=C(Cc1cccc(Cl)c1)NS(=O)(=O)C(F)(F)F` showed a TD50 of 249 mg/kg. In addition, the results for the TPE in [2] and in assay [5] were 0.5 and 2, respectively. In addition, the values for the PI in assay [3] and in assay [8] were 7.2 and 37, respectively. Further, the Activity entry in assay [4], in assay [7], in assay [9], in [11] and in assay [12] was “Antiseizure activity” throughout. The 50% effective dose (ED50) is 35 mg/kg in assay [6] and 6.8 mg/kg in assay [10].
For `O=C(Cc1ccc([N+](=O)[O-])cc1)NS(=O)(=O)C(F)(F)F`, the TD50 in [1] is 482 mg/kg. Further, the results for the TPE in [2] and in assay [5] were 6 and 4, respectively. For the same compound, the PI in assay [3] came out at 24; in [8] it was 39. Besides, the Activity result in assay [4], in assay [13], in assay [11] and in [12] was “Antiseizure activity” in each case. Besides, the values for the ED50 in assay [6] and in [10] were 20 mg/kg and 12 mg/kg, respectively.
For `COc1cccc(CC(=O)NS(=O)(=O)C(F)(F)F)c1`, in assay [1], the TD50 was 325 mg/kg. The TPE in assay [2] and in assay [5] was 2 throughout. The PI in assay [3] came to 4.2; in assay [8], 17. Moreover, the Activity result in assay [4], in [13], in [14], in assay [7], in assay [11] and in assay [15] was “Antiseizure activity” each time. Moreover, the ED50 in assay [6] was found to be 77 mg/kg; in assay [10], 19 mg/kg.

(Values after ChEMBL document CHEMBL1129543, “Synthesis and evaluation of N-(phenylacetyl)trifluoromethanesulfonamides as anticonvulsant agents” (J Med Chem, 1996).)
